Results reported in ChEMBL document CHEMBL1135471, “Sugar-modified conjugated diene analogues of adenosine and uridine: synthesis, interaction with S-adenosyl-L-homocysteine hydrolase, and antiviral and cytostatic effects” (J Med Chem, 2002).
Activity calls are given as the source filed them. The rule behind the calls is not given here.

Columns and labels:
[1] = target: T1, Adenosylhomocysteinase (Homo sapiens, UniProt P23526); assay: Percent NAD+ content after incubation of AS-adenosylhomocysteine hydrolase (5.8 uM) with 100 uM of compound at 37 degree C for 20 min; format: functional
In short: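 Human AdoHcy hydrolase at 5.8 μM was preincubated with 100 μM inhibitor in 50 mM potassium phosphate, pH 7.2, with 1 mM EDTA, at 37 °C for 20 min. Cofactors were released with HClO4. NAD+ was quantified by C18 RP-HPLC (25 mM phosphate pH 3.2 with heptane sulfonic acid; acetonitrile gradient) with detection at 258 nm. Values are % NAD+ remaining.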
Target sequence in this assay (P23526 2-432 limits assumed): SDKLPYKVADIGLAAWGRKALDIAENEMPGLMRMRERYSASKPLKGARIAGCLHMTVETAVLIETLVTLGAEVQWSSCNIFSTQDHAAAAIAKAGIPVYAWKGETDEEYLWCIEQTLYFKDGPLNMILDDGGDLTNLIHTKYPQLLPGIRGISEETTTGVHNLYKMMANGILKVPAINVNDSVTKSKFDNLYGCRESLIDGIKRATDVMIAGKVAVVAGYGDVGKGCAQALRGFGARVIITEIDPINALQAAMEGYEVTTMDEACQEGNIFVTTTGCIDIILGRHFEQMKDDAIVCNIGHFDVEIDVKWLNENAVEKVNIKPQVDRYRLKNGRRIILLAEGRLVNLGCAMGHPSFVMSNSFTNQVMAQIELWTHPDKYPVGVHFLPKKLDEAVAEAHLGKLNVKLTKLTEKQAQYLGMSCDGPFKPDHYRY

[2] = test system: HEL; assay: 50 % cytotoxic concentration for human embryonic lung (HEL) cells; format: functional
In short: (§1)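 Human embryonic lung (HEL) cells were used against CMV strains AD-169 and Davis and VZV strains YS, OKA, 07/1 and YS/R. EC50 values are for the antiviral effect. The minimum cytotoxic concentration and CC50 for HEL cells were measured alongside.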

[3] = test system: Vaccinia virus; assay: Activity against vaccinia virus, was determined; No activity; format: functional, organism-based; conditions: Orthopoxvirus vaccinia
[4] = test system: HEL; assay: Minimum cytotoxic concentration determined in embryonic lung (HEL) cells; format: functional, Homo sapiens; in short: as §1
[5] = Minimum cytotoxic concentration against vesicular stomatitis virus in HeLa cell cultures, was determined.; format: functional
[6] = test system: Human alphaherpesvirus 1; assay: Activity against herpes simplex virus 1 (HSV-1) strain KOS, was determined; No activity; format: functional, organism-based
[7] = test system: Vesicular stomatitis virus; assay: Activity against vesicular stomatitis virus, was determined; No activity; format: functional, organism-based
[8] = test system: E6SM; assay: Minimum concentration required to cause a microscopically detectable alteration of normal cell morphology in human embryonic skin muscle (E6SM) cell cultures; format: functional; conditions: for minimal effective concentration: read-out: MEC
In short: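 E6SM cell cultures were examined by microscopy. The value is the minimum concentration giving a detectable alteration of normal cell morphology.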

[9] = Minimum cytotoxic concentration against respiratory syncytial virus in HeLa cell cultures, was determined; format: functional
[10] = test system: Human alphaherpesvirus 2; assay: Activity against herpes simplex virus 2 (HSV-2) strain G, was determined; No activity; format: functional, organism-based
[11] = test system: Vero; assay: Antiviral activity (cytotoxicity) was evaluated in vero cell cultures.; format: functional, Chlorocebus sabaeus
[12] = target: T1, Adenosylhomocysteinase; assay: Percent S-adenosyl-homocysteine hydrolase (210 nM) activity remaining after incubating with 100 uM at 37 degree C for 20 minutes
In short: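 Human enzyme preincubated with compound in 50 mM potassium phosphate pH 7.2, 1 mM EDTA. Residual activity measured in the synthetic direction: 1 mM Ado plus 1 mM Hcy, 37 °C, 1 min, stopped with HClO4. AdoHcy quantified by RP-HPLC at 258 nm. Duplicate determinations averaged.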
Target sequence in this assay (P23526 2-432 limits assumed): as above

[13] = test system: Human immunodeficiency virus 1; assay: Cytostatic concentration against […] virus strains IIIB and ROD, in T-lymphocytic MT-4 cells; format: functional; conditions: Human immunodeficiency virus 1, MT4
In short: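 T-lymphocytic MT-4 cells were tested alongside HIV-1 IIIB and HIV-2 ROD antiviral assays. The CC50 is the 50% cytostatic concentration for the MT-4 cells.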

[14] = Minimum cytotoxic concentration against Coxsackie B4 virus in HeLa cell cultures, was determined.; format: functional, Coxsackievirus B4
[15] = target: T1, Adenosylhomocysteinase; assay: Percent NAD+ content after incubation of S-adenosyl-homocysteine hydrolase (5.8 uM) with 100 uM of compound at 37 degree C for 20 min; format: functional
In short: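 Enzyme in 50 mM potassium phosphate pH 7.2 with 1 mM EDTA. After the inhibitor step, cofactors were released with 5 N HClO4. NAD+ was quantified by C18 RP-HPLC at 258 nm, using a 2–98% acetonitrile gradient over 25 min against 25 mM phosphate pH 3.2 containing 10 mM heptane sulfonic acid.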
Target sequence in this assay (P23526 2-432 limits assumed): as above

[16] = target: T1, Adenosylhomocysteinase; assay: Inactivation constant for aS-adenosylhomocysteine hydrolase, was determined using Kitz and Wilson equation {Kobs = Kinact. [I]/(Ki + [I])}.
Target sequence in this assay (P23526 2-432 limits assumed): as above

[17] = target: T1, Adenosylhomocysteinase; assay: Inhibitory constant for S-adenosyl-homocysteine hydrolase, was determined using Kitz and Wilson equation {Kobs = Kinact. [I]/(Ki + [I])}.
Target sequence in this assay (P23526 whole entry): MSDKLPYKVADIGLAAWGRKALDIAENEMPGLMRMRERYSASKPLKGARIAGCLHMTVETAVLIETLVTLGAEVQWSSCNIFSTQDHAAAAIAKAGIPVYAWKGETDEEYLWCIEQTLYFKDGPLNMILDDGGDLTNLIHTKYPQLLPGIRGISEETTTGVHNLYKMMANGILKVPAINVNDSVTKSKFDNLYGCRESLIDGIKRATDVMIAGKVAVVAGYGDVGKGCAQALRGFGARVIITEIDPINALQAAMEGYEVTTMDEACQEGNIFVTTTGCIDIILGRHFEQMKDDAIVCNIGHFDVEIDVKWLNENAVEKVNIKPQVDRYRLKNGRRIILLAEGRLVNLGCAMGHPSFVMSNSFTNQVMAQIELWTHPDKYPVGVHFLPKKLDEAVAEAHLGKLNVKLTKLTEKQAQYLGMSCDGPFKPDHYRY

[18] = test system: HEL; assay: Minimum cytotoxic concentration determined in embryonic lung (HEL) cells against human CMV, strains AD-169 and Davis and VZV, strains YS, OKA, 07/1, and YS/R; format: functional; in short: as §1
[19] = test system: Human alphaherpesvirus 3; assay: 50 % effective concentration against Varicella-Zoster virus (VZV) was determined.; format: functional, organism-based; in short: as §1
[20] = test system: Vero; assay: Antiviral activity was evaluated in vero cell cultures.; format: functional; conditions: Chlorocebus sabaeus
[21] = target: T1, Adenosylhomocysteinase; assay: Inactivation constant for S-adenosyl-homocysteine hydrolase, was determined using Kitz and Wilson equation {Kobs = Kinact. [I]/(Ki + [I])}.
Target sequence in this assay (P23526 2-432 limits assumed): as the sequence (P23526 2-432 limits assumed) above

[22] = test system: Human betaherpesvirus 5; assay: 50 % effective concentration against cytomegalo virus (CMV); format: functional, organism-based; in short: as §1
[23] = test system: Respiratory syncytial virus; assay: Minimum cytotoxic concentration against respiratory syncytial virus in HeLa cell cultures; format: functional
[24] = test system: Vaccinia virus; assay: Minimum cytotoxic concentration against vaccinia virus, was determined; format: functional, organism-based; conditions: Orthopoxvirus vaccinia
[25] = test system: Vesicular stomatitis virus; assay: Minimum cytotoxic concentration against vesicular stomatitis virus in HeLa cell cultures; format: functional
[26] = test system: Coxsackievirus B4; assay: Minimum cytotoxic concentration against Coxsackie B4 virus in HeLa cell cultures; format: functional
[27] = test system: Human alphaherpesvirus 2; assay: Activity against herpes simplex virus 2 (HSV-2) […], was determined; No activity; format: functional, organism-based
[28] = test system: Vero; assay: Activity was evaluated in vero cell cultures; Cytotoxic; format: functional, cell-based; conditions: Chlorocebus sabaeus

Row | Structure (SMILES) | antiviral activity [3] | MCC50 [5] | antiviral activity against HSV-1 [6] | antiviral activity [7] | MEC50 [8] | MCC50 [9] | Antiviral activity against HSV-2 [10] | MCC50 [11] | Activity [12] | CC50 [13] | MCC50 [14] | NAD+ content [15] | Ki [17] | minimal effective concentration [8] | MCC [20] | further results
1 | Nc1ncnc2c1ncn2C1O[C@H](/C=C/C=C(Br)Br)[C@@H](O)[C@H]1O (some centres undefined) | inactive | >35 µM | inactive | inactive | 6.7 µM | >35 µM | inactive | >35000 µM | 48% | 11 µM | >35 µM | – | – | – | – | NAD+ content [1]: 93.1%; CC50 [2]: 54 µM; MCC50 [4]: 45 µM
2 | CCOC(=O)/C=C/C=C/[C@H]1OC(n2cnc3c(N)ncnc32)[C@H](O)[C@@H]1O (some centres undefined) | inactive | >200 µM | inactive | inactive | >40 µM | >200 µM | inactive | >200 µM | 3.6% | 175 µM | >200 µM | 25.9% | 10 µM | – | – | K inact [16]: 0.7 min⁻¹; MCC50 [18]: >120 µM
3 | CCOC(=O)/C=C\C=C\[C@H]1OC(n2ccc(=O)[nH]c2=O)[C@H](O)[C@@H]1O (some centres undefined) | inactive | >200 µM | inactive | inactive | – | >200 µM | inactive | – | – | 40 µM | >200 µM | – | – | > 40 µM | > 200 µM | EC50 [19]: 10 µM
4 | CCOC(=O)/C=C/C=C/[C@H]1OC(n2ccc(=O)[nH]c2=O)[C@H](O)[C@@H]1O (some centres undefined) | inactive | >200 µM | inactive | inactive | – | >200 µM | inactive | – | – | > 370 µM | >200 µM | – | – | > 40 µM | > 200 µM | –
5 | CCOC(=O)/C=C\C=C\[C@H]1OC(n2cnc3c(N)ncnc32)[C@H](O)[C@@H]1O (some centres undefined) | inactive | >200 µM | inactive | inactive | >40 µM | >200 µM | inactive | >200 µM | 1.8% | 160 µM | >200 µM | 36.2% | 13.7 µM | – | – | K inact [21]: 0.59 min⁻¹; EC50 [22]: 18 µM
6 | O=c1ccn(C2O[C@H](/C=C/C=C(Br)Br)[C@@H](O)[C@H]2O)c(=O)[nH]1 (some centres undefined) | – | – | inactive | – | >40 µM | – | – | – | – | 300 µM | – | – | – | – | – | MCC50 [23]: >=200 uM; MCC50 [24]: inactive; MCC50 [25]: >=200 uM; MCC50 [26]: >=200 uM; MCC50 [27]: inactive; Activity [28]: Toxic
